This is a sample that favours compounds with a hit; in the whole collection about 2.7% have one here.
OX1R antag-1 – antagonists of human orexin 1 receptor; O43613; CHO/OX1R cells, Fluo-8 calcium fluorescence, orexin A; inhibition, % at 5 µM; 330,000 compounds, 0.43% hits;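 active means inhibition above its plate's threshold, mean inhibition of all tested compounds on the plate plus 3 SD, cut at about 37% in these data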;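 further: 0% = orexin A challenge wells and 100% = SB-334867-A antagonist wells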
OXTR ag – human OXTR agonism; CHO-OTR cells, Fluo-8 calcium fluorescence; normalized: DMSO 0%, oxytocin 100%; 320,000 compounds, 0.32% hits; AID 2435; activation, % at 3 µM; P30559;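 active means activation above the mean of all tested compounds plus 3 SD, cutoff set per screening run, cut at about 20% in these data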;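 further: peak over basal fluorescence ratio from a 100 s FLIPR kinetic read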
Target sequence (P30559 whole entry, looked up): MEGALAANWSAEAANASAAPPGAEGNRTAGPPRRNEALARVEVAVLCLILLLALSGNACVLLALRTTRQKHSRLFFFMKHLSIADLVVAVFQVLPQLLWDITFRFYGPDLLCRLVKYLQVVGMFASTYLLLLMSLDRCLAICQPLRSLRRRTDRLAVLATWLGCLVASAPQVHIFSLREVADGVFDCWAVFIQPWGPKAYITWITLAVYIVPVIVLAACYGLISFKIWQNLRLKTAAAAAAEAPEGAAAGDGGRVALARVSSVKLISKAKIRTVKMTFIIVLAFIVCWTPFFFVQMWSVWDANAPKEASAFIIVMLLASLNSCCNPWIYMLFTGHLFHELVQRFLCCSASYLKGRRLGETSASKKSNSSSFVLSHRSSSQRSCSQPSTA
V1R ag counter – counter-screen for oxytocin receptor agonists: human V1a receptor agonists | CHO-V1R cells, Fluo-8 calcium fluorescence, agonist mode; 0% DMSO, 100% 3 nM vasopressin | activation, % at 3 µM | 320,000 compounds, 0.25% hits;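 active means activation above the mean activation of all tested compounds plus 3 SD, per screening run, cut at about 20% in these data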;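 further: signal is peak over basal fluorescence ratio across a 100 second FLIPR read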
OXTR potentiate – potentiators of human oxytocin receptor; P30559; 320,000 compounds, 0.061% hits; CHO-OTR cells, Fluo-8 calcium fluorescence, potentiator mode; 0% = oxytocin EC15, 100% = EC100; activation, % at 3 µM;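 active means activation above that plate's cutoff, the mean activation of tested compounds plus 3 SD, cut at about 6.6% in these data, passing the limit was not always enough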;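 further: 100% uses oxytocin at 75 nM as the full agonist control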
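test system = CHO-OTR cells, human receptor | compound = single-point 3.0 µM | schedule = 6 min compound pre-incubation at room temperature, 100 s kinetic read | signal = Fluo-8 no-wash calcium dye fluorescence, excitation 470-495 nm, emission 515-575 nm | repeats = single well per compound, singlicate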
OX1R antag-2 – OX1R (human) antagonism | O43613 | AID 485270 | OX1R-expressing cells, FRET antagonist read-out | inhibition, % at 6.6 µM | 330,000 compounds, 1.8% hits; in the data active means inhibition mostly above about 38%, no sharp cut-off; inactive means mostly below about 40%;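 further: 0% = agonist challenge alone and 100% = reference antagonist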
CHO parental Ca – counter-screen: ATP calcium response change in parental CHO cells; inhibition, % at 5.6 µM; 330,000 compounds, 0.63% hits; parental CHO-K1, ATP-induced calcium, Fluo-8 fluorescence;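 active means inhibition above that plate's mean sample inhibition plus 3 SD, cut at about 26% in these data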;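 further: 0% = ATP-challenged DMSO wells and 100% = DMSO wells without ATP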
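Assay system: untransfected parental CHO cell line. Also added: ATP agonist challenge. Dosing: one dose, 5.6 µM nominal. Measured by: Fluo-8 fluorescence. Read-out: % inhibition. Benchmarks: ATP wells versus no-ATP DMSO wells. Repeats: no replicates.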
The depositor's hits bear a star; . = no result given.

SMILES	OX1R antag-1	OXTR ag	V1R ag counter	OXTR potentiate	OX1R antag-2	CHO parental Ca
Cc1ccc(-c2c(C#N)c(N)n(-c3ccc(C)cc3)c(=O)c2C#N)cc1	-16.9	10.2	9.1	-11.0	0.7	-1.8
COc1ccc(OC)c(C=NNC(=O)c2ccccc2NS(=O)(=O)c2cccs2)c1	-1.0	6.7	5.4	-10.8	22.1	0.9
CC1(CCc2ccc3c(c2)OCO3)NC(=O)c2ccccc2N1 (centres undefined)	-4.3	0.4	0.0	-13.2	16.6	1.5
CCOc1ccc(Nc2ccc3nonc3c2[N+](=O)[O-])cc1	-34.6	-1.4	-0.5	-4.7	44.6*	-0.2
COc1c(OC(C)=O)c(=O)n2c3ccccc3c3ccnc1c32	-14.0	-0.6	-0.5	-2.9	51.9*	-11.8
CC(C)(C)OC(=O)C[C@@H]1C/C=C\C[C@@H](CC(=O)N(CCO)Cc2ccccc2)C(=O)N[C@H](C(C)(C)C)COC1=O	6.2	-1.6	-0.6	0.0	14.1	-25.4
O=C(O)Cn1c(O)c(C2=c3ccccc3=NC2=O)sc1=O	-8.5	0.7	0.3	-0.4	46.8*	-3.2
CS(=O)(=O)NCCCNc1ccc(Cl)cc1[N+](=O)[O-]	-7.7	2.3	1.4	-6.5	42.6*	-6.9
COc1ccc(C(CNC(=O)c2cccc(S(=O)(=O)N3CCc4ccccc43)c2)N(C)C)cc1 (centres undefined)	-26.9	6.7	3.8	-10.1	15.8	-23.8
CCCCc1ccc(S(=O)(=O)NCCCN2CCCC2=O)cc1	-16.1	5.1	6.6	-9.4	11.5	-13.3
O=C(CN1CCCCCC1)Nc1ccc([N+](=O)[O-])cc1Cl	-16.6	-1.9	-0.7	5.5	13.3	-12.4
CC(C)(C)NC(=O)Nc1nnc(SCC(=O)NC2CCCCC2)s1	-17.2	-0.6	0.3	7.2	10.9	-21.1
O=C(Nc1ccc(F)cc1F)c1cc(Cl)sc1Cl	-14.1	-2.8	-1.5	-5.0	-6.5	-21.9
Cc1cc2c(cc1S(=O)(=O)CCC(=O)Nc1cccc(C(F)(F)F)c1)OCC(=O)N2	6.8	0.0	1.8	-4.3	10.8	-5.5
O=c1cccc2n1Cc1cc3ccccc3nc1-2	-12.7	0.1	-0.1	-7.1	36.8	-10.2
Nc1[nH]c2cc([N+](=O)[O-])ccc2c1-c1ccccn1	51.2*	14.5	19.0	-13.8	16.8	36.6*
COc1ccc([N+](=O)[O-])cc1NC(=O)C(C)OC(=O)C1CCC1 (centres undefined)	-22.3	-2.2	-1.0	-6.9	35.6	-1.9
COc1ccc([C@@]2(C(C)C)ON(c3ccccc3C(F)(F)F)C2=O)cc1	-13.4	0.1	0.5	-4.3	10.9	-23.8
COc1cc2ccccc2cc1C(=O)OCc1nc2ccsc2c(=O)[nH]1	-7.3	-0.9	0.6	-4.5	34.9*	-21.7
C=C(C)COc1ccc(-c2[nH]ncc2-c2ccc(OC)cc2)c(O)c1	-6.2	0.1	-0.4	-6.8	17.9	41.6*
CSc1nccn1CC(=O)Nc1ccc(F)cc1	-11.8	0.1	1.4	-4.3	6.7	40.8*
Clc1ccc(-c2nnc(CNC3CC3)o2)cc1	-22.5	-1.0	-0.9	-6.5	11.0	-7.3
CCOc1cc(C(c2c(C)[nH][nH]c2=O)c2c(C)[nH][nH]c2=O)cc(Br)c1OC	-1.4	-0.3	0.2	-14.6	10.4	-6.4
CCOC(=O)C1CCN(S(=O)(=O)c2c(Cl)ccc3nonc23)CC1	8.9	-0.6	0.0	-2.7	88.6*	14.0
COc1cc(CN(CCN(C)C)Cc2ccccc2)ccc1OCc1ccccc1	-20.4	8.2	1.5	-10.2	-6.0	-16.0
SMILES	OX1R antag-1	OXTR ag	V1R ag counter	OXTR potentiate	OX1R antag-2	CHO parental Ca
O=C(CN1Cc2ccccc2C1=O)Nc1ccc2c(c1)OCCO2	-10.4	0.6	0.8	-3.5	15.6	-9.2
COc1ccc2nc(CC(C)(C)CC(=O)O)c[n+]([O-])c2c1	-17.6	-0.8	0.6	1.6	68.9*	-7.9
O=c1[nH]c(=S)[nH]c2sc3c(c12)CCCCCC3	-8.2	0.7	0.3	-9.5	9.9	-8.9
Cc1ccc(S(=O)(=O)N(CCC(=O)NCc2ccccc2F)c2ccccc2)cc1	-5.9	-1.9	0.9	-9.1	25.5*	-18.5
CN(C(=O)Cn1cnc2ccccc2c1=O)C1CCS(=O)(=O)C1 (centres undefined)	2.4	1.9	1.6	-3.3	16.1	9.5
COc1ccc(/C=C2\CCCc3c2nc2ccccc2c3C(=O)O)cc1OC	6.8	1.6	14.2	-9.3	63.1*	2.8
Cc1csc(SCC(=O)NC2CCC(C)CC2)n1 (centres undefined)	-28.1	-1.9	-1.2	-2.5	16.9	-17.9
O=C(Nc1cccnc1)C1CCCN1S(=O)(=O)c1ccc(Cl)c(Cl)c1 (centres undefined)	1.5	0.3	1.8	-4.6	62.6*	-15.1
O=C(NCCOC(=O)c1ccc([N+](=O)[O-])cc1)c1cccnc1	-9.2	-0.2	1.4	-0.8	68.7*	1.8
CC1Cc2ccccc2N1c1ncnc2nc[nH]c12 (centres undefined)	12.0	0.0	-0.3	-5.0	74.5*	-13.8
COc1ccc(Nc2ccc(C(=O)O)cc2[N+](=O)[O-])cc1	-22.6	0.1	0.0	0.3	54.8*	0.6
CCN(c1ccccc1)S(=O)(=O)c1ccc(Cl)c(NC(=O)CN2CCCCCC2)c1	32.1	0.7	1.0	-5.0	86.8*	72.9*
Cc1cccc(CCN=c2c([N+](=O)[O-])nn(-c3ccccc3)n2O)c1	-9.6	-2.3	-0.7	-1.5	34.3	-9.2
COc1ccc(-c2cc(C(=O)OCC(=O)Nc3ccc4c(c3)OCO4)c3ccccc3n2)cc1	-7.5	-0.2	-0.3	-7.7	65.0*	-10.3
Cc1cc(C(C)(C)C)oc1C(=O)N(CC(=O)NC1CCCC1)c1c(C)cccc1C	42.5*	-1.2	-0.8	-2.5	77.0*	45.7*
O=C(CSc1ccc([N+](=O)[O-])cn1)Nc1ccc2c(c1)OCCO2	-17.1	-0.6	0.5	-12.3	17.1	-5.0
CC(=O)OCCCNc1cc(SCc2ccco2)c2nonc2c1[N+](=O)[O-]	-24.9	3.4	3.0	-6.7	73.0*	-19.3
COc1ccc(N2CCN(c3ncnc4c3[nH]c3ccccc34)CC2)cc1	70.6*	13.6	10.3	-28.5	89.1*	75.0*
Cc1cc(C)c(S(=O)(=O)N2CCN(C(=O)CN3C(=O)NC4(CCCC4)C3=O)CC2)c(C)c1	0.4	-0.1	1.0	-4.6	6.3	-2.7
